Reference: ChEMBL document CHEMBL4261550, “Triazolopyrimidines identified as reversible myeloperoxidase inhibitors” (Medchemcomm, 2017)
Calls of active or inactive are those of the source. No cut-off for these calls is given here.

Tests used:
Myeloperoxidase [1] = biological target: T1, Myeloperoxidase (Homo sapiens, UniProt P05164); assay: Inhibition of human MPO assessed as reduction in enzyme-mediated chlorination by measuring reduction in HOCl formation preincubated for 10 mins followed by H2O2/NaCl addition and measured at 30 secs time interval for 5 mins by APF dye based fluorescence assay
T1 sequence (P05164 whole entry): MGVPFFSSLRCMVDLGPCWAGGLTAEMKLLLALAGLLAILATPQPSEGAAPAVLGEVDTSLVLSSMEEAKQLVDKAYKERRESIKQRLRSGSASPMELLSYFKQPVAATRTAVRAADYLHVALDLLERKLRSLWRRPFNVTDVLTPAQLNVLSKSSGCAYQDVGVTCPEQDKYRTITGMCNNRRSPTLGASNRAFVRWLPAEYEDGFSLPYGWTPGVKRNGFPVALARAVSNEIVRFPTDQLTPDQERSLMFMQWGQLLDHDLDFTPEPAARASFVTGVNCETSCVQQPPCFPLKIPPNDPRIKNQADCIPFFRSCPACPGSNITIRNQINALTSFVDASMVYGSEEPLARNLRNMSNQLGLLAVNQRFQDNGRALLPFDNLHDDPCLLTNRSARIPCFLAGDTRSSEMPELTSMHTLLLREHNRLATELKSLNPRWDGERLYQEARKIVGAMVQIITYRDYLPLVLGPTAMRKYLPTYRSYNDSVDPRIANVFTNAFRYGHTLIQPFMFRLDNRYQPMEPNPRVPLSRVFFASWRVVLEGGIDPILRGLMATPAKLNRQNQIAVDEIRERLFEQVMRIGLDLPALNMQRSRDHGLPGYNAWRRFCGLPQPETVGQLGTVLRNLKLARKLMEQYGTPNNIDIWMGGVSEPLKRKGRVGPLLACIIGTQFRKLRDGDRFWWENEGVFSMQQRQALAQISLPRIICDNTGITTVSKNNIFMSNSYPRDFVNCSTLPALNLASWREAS

[2] = biological target: T2, Myeloperoxidase (Homo sapiens) (UniProt P05164); assay: Inhibition of human MPO assessed as reduction in enzyme-mediated chlorination by measuring reduction in HOCl formation at 10 uM preincubated for 10 mins followed by H2O2/NaCl addition and measured at 30 secs time interval for 5 mins by APF dye based fluorescence assay relative to control
T2 sequence (whole entry): T1 sequence (P05164 whole entry)
Summary of the method: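 HTS APF chlorination, 1536-well: 1.75 nM human MPO with 20 μM H2O2 final, compound 10 μM final, preincubated 10 min; APF reagent added, fluorescence 485/535 nm read every 30 s for 5 min; slope normalized to DMSO (0%) and no-MPO wells (100% inhibition).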

Myeloperoxidase [3] = biological target: T1, Myeloperoxidase; assay: Inhibition of human MPO assessed as reduction in enzyme-mediated chlorination by measuring reduction in HOCl formation in presence of H2O2/NaCl measured at 30 secs time interval for 5 mins by APF dye based fluorescence assay
[4] = biological target: T2, Myeloperoxidase (Homo sapiens); assay: Substrate activity at human MPO assessed as reversion of enzyme to resting state at 80 uM in presence of H2O2 by stopped flow assay
Summary of the method: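 Stopped-flow at 25 °C: syringe 1 with 2 μM MPO and 5 μM H2O2 in phosphate buffer, syringe 2 with inhibitor and 5 μM H2O2; equal volumes rapidly mixed, spectra acquired in PDA mode to follow several MPO species; representative of numerous replicates.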

[5] = Hypochlorus scavenging activity at 10 uM in presence of sodium hypochlorite after 15 mins by APF dye based fluorescence assay relative to control; format: functional
Summary of the method: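 NaOCl-scavenger counterscreen in 1536-well format: 50 μM NaOCl in place of MPO with APF reagent, compound 10 μM final; fluorescence intensity read after 15 min incubation; ≥20% loss of fluorescence flagged as interference.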

[6] = Redox activity assessed as conversion of resazurin reagent to resorufin at 10 uM after 30 mins by fluorescence assay relative to control; format: physicochemical; details: 0.5 h
Summary of the method: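 Redox counterscreen: compound 10 μM final incubated with 5 μM resazurin reagent (final) 30 min; fluorescence intensity read; normalized to a reactive styrylpyrimidotriazinedione standard at 10 μM as 100%.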

Myeloperoxidase [7] = biological target: T1, Myeloperoxidase; assay: Inhibition of human MPO peroxidase activity in presence of H2O2 measured at 30 secs time interval for 5 mins by amplex red reagent based fluorescence assay
[8] = biological target: T2, Myeloperoxidase (Homo sapiens); assay: Irreversible inhibition of human MPO peroxidase activity at 20 nM preincubated for up to 30 mins followed by H2O2 addition and 2 to 10 times compound dilution measured at 30 secs time interval for 5 mins by amplex red reagent based fluorescence assay
Summary of the method: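 MPO (20 nM, phosphate buffer) was preincubated with inhibitor and 100 nM H2O2 for 2, 10, 20 and 30 min. Inhibitor was at 5x–10x the Amplex Red IC50 when that IC50 was > 1 μM, or 2–10x the enzyme concentration when it was < 1 μM. Controls were peroxide with 0.2% DMSO, and 4-hydroxybenzoic acid hydrazide. Unbound inhibitor was removed on a G50 spin column. Flow-through was assayed by Amplex Red, and the initial rate gave % activity remaining versus control. Runs were repeated with 100 mM NaCl and 150 μM L-methionine.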

Thyroid peroxidase = biological target: T3, Thyroid peroxidase (Homo sapiens, UniProt P07202); assay: Inhibition of recombinant human C-terminal His6-tagged TPO (15 to 839 residues) expressed in baculovirus infected insect cells assessed as reduction in H2O2-catalyzed 3,5-iodo tyrosine formation using 3-iodotyrosine and potassium iodide preincubated for 10 mins followed by 3,5-iodo tyrosine/potassium iodide/H2O2 addition and measured after 15 mins
T3 sequence (P07202 whole entry): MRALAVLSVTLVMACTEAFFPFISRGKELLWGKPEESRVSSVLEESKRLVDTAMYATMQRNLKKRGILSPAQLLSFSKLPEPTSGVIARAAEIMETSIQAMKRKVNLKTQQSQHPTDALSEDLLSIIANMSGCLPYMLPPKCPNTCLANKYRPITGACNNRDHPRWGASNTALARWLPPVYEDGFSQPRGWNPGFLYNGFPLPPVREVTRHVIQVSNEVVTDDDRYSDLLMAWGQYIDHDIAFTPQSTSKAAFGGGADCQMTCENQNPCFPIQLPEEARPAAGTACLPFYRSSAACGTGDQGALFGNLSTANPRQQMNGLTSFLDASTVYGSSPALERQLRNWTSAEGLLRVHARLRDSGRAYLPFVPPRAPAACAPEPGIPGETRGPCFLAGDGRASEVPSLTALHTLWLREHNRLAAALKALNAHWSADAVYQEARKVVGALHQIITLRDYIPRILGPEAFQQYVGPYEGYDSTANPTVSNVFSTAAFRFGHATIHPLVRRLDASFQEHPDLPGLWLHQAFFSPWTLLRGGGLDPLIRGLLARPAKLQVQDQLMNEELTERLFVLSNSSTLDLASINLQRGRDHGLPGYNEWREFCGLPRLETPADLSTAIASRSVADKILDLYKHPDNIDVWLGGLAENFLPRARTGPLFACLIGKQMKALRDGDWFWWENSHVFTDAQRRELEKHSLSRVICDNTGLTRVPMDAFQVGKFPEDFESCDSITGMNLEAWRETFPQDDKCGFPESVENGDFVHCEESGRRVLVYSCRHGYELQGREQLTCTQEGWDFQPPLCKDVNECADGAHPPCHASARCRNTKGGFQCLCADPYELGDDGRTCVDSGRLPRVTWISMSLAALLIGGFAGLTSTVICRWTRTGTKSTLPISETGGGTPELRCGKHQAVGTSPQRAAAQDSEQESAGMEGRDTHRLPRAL
Summary of the method: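 TPO residues 15–839 with C-terminal His6, baculovirus/T. ni expressed, purified by Ni affinity, anion exchange and size exclusion; 4.0 nM in 100 mM KPi pH 7.4, 10 min rt preincubation with inhibitor; then 400 μM KI/240 μM 3-iodotyrosine mix and 20 μM H2O2 (added solutions); 3,5-iodotyrosine formation monitored.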

Myeloperoxidase [9] = biological target: T1, Myeloperoxidase; assay: Inhibition of MPO in human neutrophils assessed as reduction in PMA-stimulated HOCl production incubated for 3 mins and measured for 25 mins by luminol reagent based luminescence assay
Summary of the method: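 Neutrophils from healthy donors isolated by dextran sedimentation then Ficoll-Paque, resuspended in HBSS; 1.106 cells/mL stimulated with 100 nM PMA; inhibitor 22 μM down to 1 nM (1:3, 10 doses) in 10% ethanol/50% PEG/40% water, 3 min at rt; luminol 100 μM final, read 25 min at 37 °C; rate taken from initial linear region.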

[10] = biological target: T2, Myeloperoxidase (Homo sapiens); assay: Ratio of IC50 for human MPO chlorination preincubated for 10 mins to IC50 for human MPO chlorination without preincubation

SMILES | IC50 (Myeloperoxidase [1]) [nM] | other results
Nc1nc(OCCc2ccccc2)c2nn[nH]c2n1 | 630 | 
COc1cccc(COc2nc(N)nc3[nH]nnc23)c1 | 490 | 
N[C@@H](Cc1c[nH]c2ccccc12)C(=O)OCc1ccccc1 | 200 | inhibition [2]: 30%; IC50 (Myeloperoxidase [3]): 110 nM; Activity [4]: Active; Activity [5]: < 20%; Activity [6]: Not Active; IC50 (Myeloperoxidase [7]): > 13000 nM
Nc1nc(OCc2cccc(F)c2)c2nn[nH]c2n1 | 40 | 
Cn1nnc2c(OCc3ccccc3)nc(N)nc21 | > 13000 | 
Cc1ccccc1COc1nc(N)nc2[nH]nnc12 | 470 | 
Nc1nc(OCc2cccc(OC(F)F)c2)c2nn[nH]c2n1 | 200 | 
Nc1nc(OCc2ccccc2F)c2nn[nH]c2n1 | 78 | 
c1ccc(COc2ncnc3[nH]nnc23)cc1 | > 13000 | 
Nc1nc(Oc2ccccc2)c2nn[nH]c2n1 | > 13000 | 
NNC(=O)c1ccc(O)cc1 |  | inhibition [8]: Active
Oc1nc(OCc2ccccc2)c2nn[nH]c2n1 | > 13000 | 
Nc1nc(OCc2ccccc2)c2cn[nH]c2n1 | > 13000 | 
O=c1[nH]c(=S)n(C[C@H]2CCCO2)c2nc[nH]c12 | 9 | inhibition [2]: 30%; IC50 (Thyroid peroxidase): 3900 nM; IC50 (Myeloperoxidase [3]): 56 nM; Activity [5]: < 20%; Activity [6]: Not Active; IC50 (Myeloperoxidase [9]): 1000 nM; Ratio IC50 [10]: 6; IC50 (Myeloperoxidase [7]): 12 nM
Nc1nc(OCc2ccccc2)c2[nH]cnc2n1 [6-O-BENZYLGUANINE] | > 13000 | 
Nc1nc(OCc2ccccc2Cl)c2nn[nH]c2n1 | 180 | 
CCNc1nc(OCc2ccccc2)c2nn[nH]c2n1 | 2900 | 
Nc1nc(OCc2ccc(F)cc2)c2nn[nH]c2n1 | 47 | 
Nc1nc(OCc2ccc(C(F)(F)F)cc2)c2nn[nH]c2n1 | 140 | 
Cc1ccc(COc2nc(N)nc3[nH]nnc23)cc1 | 510 | 
Nc1nc(OCc2cccc(Cl)c2)c2nn[nH]c2n1 | 200 | 
Nc1nc(OCc2ccccc2)c2[nH]c(O)nc2n1 | > 13000 | 
